Experimental data as given in ChEMBL document CHEMBL1127825, “Synthesis and in vitro evaluation of 9-anilino-3,6-diaminoacridines active against a multidrug-resistant strain of the malaria parasite Plasmodium falciparum” (J Med Chem, 1994).
Values after ≈ are worked out from the molar mass of the structure shown.

Assays:
Jurkat = experiment: Concentration required to reduce growth of human jurkat leukemia cells to 50% of control cultures, determined using a 72 hr continuous exposure; assay type: functional, cell-based
Summary of the method: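 Human Jurkat leukemia cells given continuous drug exposure for 72 h, then counted on a hemocytometer. IC50 is the concentration that cuts cell growth to 50% of untreated controls. Values are means of at least two independent determinations, with variation typically ±15%.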

Plasmodium falciparum [1] = experiment: Inhibitory concentration IC50 against Plasmodium falciparum K1 by [3H]hypoxanthine uptake over 24 hr; assay type: functional, organism-based
Summary of the method: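 K1 strain of P. falciparum (chloroquine- and pyrimethamine-resistant) in infected erythrocyte suspensions at 0.5% initial parasitemia, exposed to drug for 24 h at 37 °C. Read-out is [3H]hypoxanthine incorporation into parasites. IC50 is the concentration giving 50% inhibition relative to untreated controls.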

[2] = In vitro therapeutic index value is the ratio between IC50 values of [J] and [P]; assay type: cell-based; conditions: human, Jurkat cells; read-out: TI
[3] = molecular target: T1, DNA topoisomerase 2 (Plasmodium falciparum K1) (UniProt P41001); experiment: Minimum inhibitory concentration required to completely inhibit topoisomerase II activity from Plasmodium falciparum was determined using P4 DNA […] assay
T1 sequence (whole entry): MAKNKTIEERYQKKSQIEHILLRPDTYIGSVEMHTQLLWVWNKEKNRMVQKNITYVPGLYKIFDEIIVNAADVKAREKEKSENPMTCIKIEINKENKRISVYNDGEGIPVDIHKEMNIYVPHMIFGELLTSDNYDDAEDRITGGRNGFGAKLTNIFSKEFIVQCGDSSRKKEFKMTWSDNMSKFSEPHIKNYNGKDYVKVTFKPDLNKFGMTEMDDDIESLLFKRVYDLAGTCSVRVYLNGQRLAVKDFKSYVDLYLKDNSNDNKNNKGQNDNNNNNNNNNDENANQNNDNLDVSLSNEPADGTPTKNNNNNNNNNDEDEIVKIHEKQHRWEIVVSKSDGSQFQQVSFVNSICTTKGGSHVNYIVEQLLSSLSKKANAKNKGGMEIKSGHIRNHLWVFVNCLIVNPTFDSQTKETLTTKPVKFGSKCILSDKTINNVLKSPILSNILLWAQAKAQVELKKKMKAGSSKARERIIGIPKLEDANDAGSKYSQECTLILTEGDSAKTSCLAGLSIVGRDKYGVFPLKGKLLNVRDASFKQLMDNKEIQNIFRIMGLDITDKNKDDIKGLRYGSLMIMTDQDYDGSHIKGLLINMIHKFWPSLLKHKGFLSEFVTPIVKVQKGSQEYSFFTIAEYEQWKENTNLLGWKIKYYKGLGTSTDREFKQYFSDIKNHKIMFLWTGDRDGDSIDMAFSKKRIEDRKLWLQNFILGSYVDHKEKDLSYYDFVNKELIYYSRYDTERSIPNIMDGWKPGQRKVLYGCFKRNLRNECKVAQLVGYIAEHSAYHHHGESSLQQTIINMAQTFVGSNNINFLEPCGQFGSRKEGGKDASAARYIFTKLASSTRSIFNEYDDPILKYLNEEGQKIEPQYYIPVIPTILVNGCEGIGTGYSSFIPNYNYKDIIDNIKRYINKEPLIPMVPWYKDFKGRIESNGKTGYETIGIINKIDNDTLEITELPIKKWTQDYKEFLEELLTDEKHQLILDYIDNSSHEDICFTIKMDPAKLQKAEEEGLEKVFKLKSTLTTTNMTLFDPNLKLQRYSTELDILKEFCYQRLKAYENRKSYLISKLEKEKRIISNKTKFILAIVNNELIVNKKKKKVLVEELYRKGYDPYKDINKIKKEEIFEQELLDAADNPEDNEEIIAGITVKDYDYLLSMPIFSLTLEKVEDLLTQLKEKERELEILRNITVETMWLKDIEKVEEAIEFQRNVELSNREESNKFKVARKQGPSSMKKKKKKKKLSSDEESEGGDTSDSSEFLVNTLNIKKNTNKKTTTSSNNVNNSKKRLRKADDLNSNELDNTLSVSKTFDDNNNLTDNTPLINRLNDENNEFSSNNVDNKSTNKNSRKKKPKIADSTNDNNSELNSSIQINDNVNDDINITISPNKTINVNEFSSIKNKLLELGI

[4] = molecular target: DNA topoisomerase II (Homo sapiens) (UniProt P11388+Q02880); experiment: Minimum inhibitory concentration required to completely inhibit topoisomerase II activity from jurkat human leukemia cells was determined using P4 DNA unknotting assay
Summary of the method: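 Enzyme is a partially purified topoisomerase II extract from midlog Jurkat cells, made by sonication in Tris pH 8/KCl/MgCl2/EGTA buffer with protease inhibitors, then PEG/KCl precipitation. Extract is diluted to a set P4 DNA unknotting activity. Proteinase K method scores unknotting and linearization of phage P4 DNA on 0.7% agarose gels stained with ethidium bromide. MIC is the concentration giving complete inhibition.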

Plasmodium falciparum [5] = experiment: Inhibitory concentration against Plasmodium falciparum D6 infected erythrocytes; assay type: functional, organism-based
Plasmodium falciparum [6] = experiment: Inhibitory concentration against Plasmodium falciparum K1 infected erythrocytes; assay type: functional, organism-based
Summary of the method: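 Chloroquine- and pyrimethamine-resistant K1 strain in infected erythrocyte suspensions (0.5% initial parasitemia), exposed to drug for 24 h at 37 °C. Read-out: [3H]hypoxanthine incorporation into parasites. IC50 in μM is the concentration that reduces incorporation to 50% of untreated controls.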

Plasmodium falciparum [7] = experiment: Inhibitory concentration against Plasmodium falciparum W2 infected erythrocytes; assay type: functional, organism-based

SMILES | IC50 (Jurkat) [nM] | IC50 (Plasmodium falciparum [1]) [nM] | MIC [3] [µM] | MIC [4] [µM] | selectivity ratio [2] | IC50 (Plasmodium falciparum [5]) [nM] | IC50 (Plasmodium falciparum [6]) [nM] | IC50 (Plasmodium falciparum [7]) [nM]
CS(=O)(=O)Nc1ccc(Nc2c3ccccc3nc3ccccc23)cc1 | < 1000 | 3000 | – | – | < 0.3 | – | – | –
COc1cc(N=c2c3ccccc3[nH]c3cc(N)ccc23)ccc1NS(C)(=O)=O | < 1000 | 2700 | – | – | < 0.4 | – | – | –
COc1ccc(Nc2c3ccc(N)cc3nc3cc(N)ccc23)cc1 | 4000 | 150 | 6 (≈ 1.98 µg/mL) | 20 (≈ 6.61 µg/mL) | 27 | – | – | –
[N-]=[N+]=Nc1ccc2c(Nc3ccc(C(N)=O)cc3)c3ccc(N=[N+]=[N-])cc3nc2c1 | 1500 | 60 | 50 (≈ 19.8 µg/mL) | > 100 | 25 | – | – | –
CS(=O)(=O)Nc1ccc(Nc2c3ccccc3nc3cc(N)ccc23)cc1 | 2000 | 3000 | – | – | 0.7 | – | – | –
[N-]=[N+]=Nc1ccc2c(Nc3ccc(S(N)(=O)=O)cc3)c3ccc(N=[N+]=[N-])cc3nc2c1 | 2500 | 30 | – | – | 83 | – | – | –
CN(C)c1ccc(Nc2c3ccc(N)cc3nc3cc(N)ccc23)cc1 | 6000 | 34 | 12.5 (≈ 4.29 µg/mL) | 20 (≈ 6.87 µg/mL) | 176 | 63 | 34 | 118
CNc1ccc(Nc2c3ccccc3nc3ccccc23)cc1 | 1500 | 400 | – | – | 3.8 | – | – | –
COc1cc(Nc2c3ccccc3nc3ccccc23)ccc1NS(C)(=O)=O [o-Amsacrine] | 10000 | 26000 | – | – | 0.4 | – | – | –
COc1cc(NS(C)(=O)=O)ccc1Nc1c2ccc(N)cc2nc2cc(N)ccc12 | 800 | 100 | – | – | 8 | – | – | –
CN(C)c1ccc2c(Nc3ccccc3)c3ccc(N(C)C)cc3nc2c1 | 1400 | 2400 | – | – | 0.6 | – | – | –
Nc1ccc(Nc2c3ccccc3nc3cc(N)ccc23)cc1 | 750 | 100 | – | – | 7.5 | – | – | –
CN(C)C(=O)c1ccc(Nc2c3ccc(N)cc3nc3cc(N)ccc23)cc1 | > 20000 | 600 | – | – | > 33 | – | – | –
CNS(=O)(=O)c1ccc(Nc2c3ccc(N)cc3nc3cc(N)ccc23)cc1 | 2000 | 14 | 25 (≈ 9.84 µg/mL) | 20 (≈ 7.87 µg/mL) | 143 | – | – | –
CN(C)S(=O)(=O)c1ccc(Nc2c3ccc(N)cc3nc3cc(N)ccc23)cc1 | 5000 | 160 | – | – | 31 | – | – | –
Cc1ccc(Nc2c3ccc(N)cc3nc3cc(N)ccc23)cc1 | 3000 | 150 | – | – | 20 | – | – | –
COc1cc(NS(C)(=O)=O)ccc1Nc1c2ccccc2nc2cc(N)ccc12 | < 1000 | 200 | – | – | < 5 | – | – | –
C[C@@H]1CC[C@H]2[C@@H](C)C(=O)O[C@@H]3O[C@@]4(C)CC[C@@H]1[C@]32OO4 [ARTEMISININ] | – | – | – | – | – | 13 | – | 12
NC(=O)c1ccc(Nc2c3ccc(N)cc3nc3cc(N)ccc23)cc1 | > 20000 | 70 | 6 (≈ 2.06 µg/mL) | 20 (≈ 6.87 µg/mL) | > 285 | – | – | –
COc1ccc2c(Nc3ccc(S(N)(=O)=O)cc3)c3ccc(OC)cc3nc2c1 | 3100 | > 10000 | > 100 | > 100 | < 3.2 | – | – | –
CN(C)Cc1ccc(Nc2c3ccc(N)cc3nc3cc(N)ccc23)cc1 | > 20000 | 40 | 50 (≈ 17.9 µg/mL) | 20 (≈ 7.15 µg/mL) | > 500 | 113 | 40 | 277
Nc1ccc2c(Nc3ccc(O)cc3)c3ccc(N)cc3nc2c1 | 10000 | 50 | 6 (≈ 1.9 µg/mL) | 20 (≈ 6.33 µg/mL) | 200 | – | – | –
CS(=O)(=O)Nc1ccc(Nc2c3ccc(N)cc3nc3cc(N)ccc23)cc1 | 1000 | 30 | 6 (≈ 2.36 µg/mL) | 10 (≈ 3.93 µg/mL) | 33 | – | – | –
CN(C)c1ccc(Nc2c3ccccc3nc3ccccc23)cc1 | < 1000 | 470 | – | – | < 2 | – | – | –
Nc1ccc2c(Nc3ccc(S(=O)(=O)N4CCCCC4)cc3)c3ccc(N)cc3nc2c1 | 14000 | 1400 | – | – | 10 | – | – | –
Nc1ccc(Nc2c3ccccc3nc3ccccc23)cc1 | 750 | 1500 | – | – | 0.5 | – | – | –
CN(C)Cc1ccc(Nc2c3ccc(Cl)cc3nc3cc(Cl)ccc23)cc1 | 5000 | 250 | – | – | 20 | – | – | –
COc1cc(NS(C)(=O)=O)ccc1Nc1c2ccccc2nc2ccccc12 [AMSACRINE] | < 1000 | 600 | – | – | < 1.5 | – | – | –

Further lines, with some results ahead:

IC50 (Jurkat) [nM] | IC50 (Plasmodium falciparum [1]) [nM] | MIC [3] [µM] | MIC [4] [µM] | SMILES | selectivity ratio [2] | IC50 (Plasmodium falciparum [5]) [nM] | IC50 (Plasmodium falciparum [6]) [nM] | IC50 (Plasmodium falciparum [7]) [nM]
> 20000 | 40 | – | – | CNC(=O)c1ccc(Nc2c3ccc(N)cc3nc3cc(N)ccc23)cc1 | > 500 | – | – | –
< 1000 | 290 | – | – | CN(C)c1ccc(Nc2c3ccccc3nc3cc(N)ccc23)cc1 | < 3.5 | – | – | –
16000 | 600 | – | – | CCCCCNCc1ccc(Nc2c3ccc(N)cc3nc3cc(N)ccc23)cc1 | 27 | – | – | –
15000 | 300 | – | – | Nc1ccc2c(Nc3ccccc3)c3ccc(N)cc3nc2c1 | 50 | – | – | –
7500 | 150 | – | – | CN(C)Cc1ccc(Nc2c3ccccc3nc3ccccc23)cc1 | 50 | – | – | –
500 | 320 | – | – | CNc1ccc(Nc2c3ccccc3nc3cc(N)ccc23)cc1 | 1.6 | – | – | –
> 20000 | 200 | – | – | Nc1ccc2c(Nc3ccc(CN4CCCCC4)cc3)c3ccc(N)cc3nc2c1 | > 100 | – | – | –
8500 | 500 | – | – | COc1cc(Nc2c3ccc(N)cc3nc3cc(N)ccc23)ccc1NS(C)(=O)=O | 17 | – | – | –
> 20000 | > 10000 | 100 (≈ 41.8 µg/mL) | > 100 | NS(=O)(=O)c1ccc(Nc2c3ccc(Cl)cc3nc3cc(Cl)ccc23)cc1 | – | – | – | –
< 1000 | 400 | – | – | COc1cc(NS(C)(=O)=O)ccc1Nc1c2ccc(N(C)C)cc2nc2cc(N(C)C)ccc12 | < 2.5 | – | – | –
11500 | 160 | – | – | CNc1ccc(Nc2c3ccc(N)cc3nc3cc(N)ccc23)cc1 | 72 | – | – | –
2500 | 250 | – | – | CN(C)Cc1ccc(Nc2c3ccccc3nc3cc(N)ccc23)cc1 | 10 | – | – | –
20000 | 20 | 6 (≈ 2.28 µg/mL) | 20 (≈ 7.59 µg/mL) | Nc1ccc2c(=Nc3ccc(S(N)(=O)=O)cc3)c3ccc(N)cc3[nH]c2c1 | 1000 | – | – | –
